Converted amounts (≈) assume the structure as drawn.

Series [1] relates to DNA. The experiment in a line: Binding affinity to DNA (unknown origin) assessed as change in melting temperature at 2:1 compound to DNA ratio by UV-visible spectrophotometry. It counts as nucleic-acid assay. In short, it runs like this: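 Duplex oligomer at 6 × 10⁻⁶ M in 10 mM PBS (pH 7.4) with 50 mM NaCl was annealed (90 °C, then unaided cooling) and mixed at 2 S-MGB:1 helix; the reference had no ligand. Samples were heated 10–90 °C and cooled 80–10 °C at 0.5 °C min⁻¹, with A260 recorded. Tm came from a Boltzmann sigmoid fit; three repeats.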

In series [2] the test system is Enterococcus faecalis. Kind of series: Antibacterial activity against Enterococcus faecalis ATCC 51299 measured after 18 hrs by two-fold serial dilution method. It counts as functional.
For series [3], the system named is Trypanosoma brucei brucei. Kind of series: Antiparasitic activity against bloodstream form of Trypanosoma brucei brucei Lister 427 measured after 48 hrs by alamar blue assay. The class given is functional. (Resazurin is reduced to fluorescent resorufin, in cell work by metabolically active cells.)
The subject of series [4] is Staphylococcus aureus. The experiment in a line: Antibacterial activity against Staphylococcus aureus ATCC 43300 measured after 18 hrs by two-fold serial dilution method. It counts as functional.
A short description of series [5]: Diffusion coefficient of compound in 50% v/v pH 5 sodium acetate buffer in DMSO-d6 at 1.5 mM by DOSY analysis. It counts as physicochemical. Conditions: pH 5, 1500 µM; call rule not given here.
Series [6] is described as follows: Aggregation property of compound in 45% DMSO-d6:55% 0.1 M pH 5 sodium acetate buffer at 1.5 mM by 1H-NMR spectra analysis. Conditions: pH 5, 1500 µM. It counts as physicochemical. In short, it runs like this: (§1)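 Proton NMR series at a fixed 1.5 mM S-MGB. DMSO-d6 was stepped down by 5% from 80% to 25% by adding 0.1 M pH 5 sodium acetate buffer, giving twelve solvent compositions per compound.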

A short description of series [7]: Aggregation property of compound in 0.1 M pH 5 sodium acetate buffer at 1.5 mM by 1H-NMR spectra analysis. It counts as physicochemical. The settings on record: pH 5, 1500 µM.
Series [8] is described as follows: Aggregation property of compound at 1.5 mM by 1H-NMR spectra analysis. The settings on record: 1500 µM.
A short description of series [9]: Resistance factor, ratio of EC50 for bloodstream form of Trypanosoma brucei brucei B48 to EC50 for wild-type bloodstream form of Trypanosoma brucei brucei. The class given is functional.
The test system of series [10] is Trypanosoma brucei brucei. Kind of series: Antiparasitic activity against bloodstream form of Trypanosoma brucei brucei B48 measured after 48 hrs by alamar blue assay. It counts as functional, organism-based. The settings on record: B48, 48 h.
Series [11] has as its system Trypanosoma congolense. Kind of series: Antitrypanosomal activity against bloodstream form of diminazene-resistant Trypanosoma congolense EMS MUT DimR measured after 48 hrs by alamar blue assay. It counts as functional, organism-based. The gist of the method:
(§2)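 Bloodstream-form T. congolense IL3000 and derived diminazene-resistant lines were grown at 34 °C in humidified 5% CO2 in supplemented MEM with 20% goat serum. Cells at 2.5×10^5 per mL were seeded into serial compound dilutions and incubated 48 h. 0.49 mM resazurin solution was then added for a further 24 h.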

The nature of series [12]: Resistance factor, ratio of EC50 for bloodstream form of diminazene-resistant Trypanosoma congolense DimR to EC50 for bloodstream form of wild-type Trypanosoma congolense. The class given is functional. In short, it runs like this:
(§3)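 The ratio was taken from Alamar Blue EC50s for resistant and wild-type IL3000 bloodstream-form T. congolense. Cells at 2.5×10^5 per mL were grown at 34 °C in 5% CO2 in supplemented MEM with compound for 48 h, then with resazurin for 24 h.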

In series [13] the test system is Trypanosoma brucei brucei. Kind of series: Antiparasitic activity against wild-type Trypanosoma brucei brucei measured after 48 hrs by alamar blue assay. It counts as functional, organism-based.
Series [14] deals with Trypanosoma congolense. The experiment in a line: Antitrypanosomal activity against bloodstream form of diminazene-resistant Trypanosoma congolense DimR measured after 48 hrs by alamar blue assay. It counts as functional, organism-based. The gist of the method:
as §2

The subject of series [15] is Trypanosoma vivax. Kind of series: Antitrypanosomal activity against Trypanosoma vivax STIB 719 by [3H]-hypoxanthine incorporation assay. The class given is functional, organism-based.
Series [16] has as its system Trypanosoma brucei brucei. The experiment in a line: Antiparasitic activity against bloodstream form of tbat1-/- deficient Trypanosoma brucei brucei measured after 48 hrs by alamar blue assay. The class given is functional, organism-based.
A short description of series [17]: Resistance factor, ratio of EC50 for bloodstream form of tbat1-/- deficient Trypanosoma brucei brucei to EC50 for wild-type bloodstream form of Trypanosoma brucei brucei. The class given is functional.
Series [18] deals with Trypanosoma congolense. The experiment in a line: Antitrypanosomal activity against bloodstream form of Trypanosoma congolense IL3000 measured after 48 hrs by alamar blue assay. It counts as functional, organism-based. Conditions: IL3000, 48 h. In short, it runs like this: as §2
Series [19] can be described thus: Resistance factor, ratio of EC50 for bloodstream form of diminazene-resistant Trypanosoma congolense EMS MUT DimR to EC50 for wild-type bloodstream form of Trypanosoma congolense. It counts as functional. The gist of the method: as §3
Series [20] concerns Trypanosoma congolense. Kind of series: Antitrypanosomal activity against bloodstream form of Trypanosoma congolense measured after 48 hrs by alamar blue assay. The class given is functional, organism-based. In short, it runs like this:
as §2

A short description of series [21]: Cytotoxicity against rat L6 cells assessed as reduction in cell viability measured after 69 hrs by alamar blue assay. It counts as toxicity, cell-based.
The test system of series [22] is Leishmania donovani. Kind of series: Antileishmanial activity against Leishmania donovani MHOM/ET/67:LV82 amastigotes infected in BMDM cell measured after 48 hrs by luciferase assay. The class given is functional, organism-based. The settings on record: MHOM/ET/67:LV82, BMDM. The gist of the method:
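Bone marrow-derived macrophages (0.5×10^5/well) were infected at a 20:1 […] ratio with luciferase-expressing L. donovani LV82. Free parasites were removed at 24 h post-infection, then doubling dilutions were added, starting at 25 or 20 μg mL⁻¹ from a 1 mg mL⁻¹ DMSO stock. At 72 h, luciferin (150 μg mL⁻¹) was added and bioluminescence suppression read against controls.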

Series [23] in a line: Aggregation property of compound in 70% v/v 0.1 M pH 5 sodium acetate buffer in DMSO-d6 at 1.5 mM by 1H-NMR spectra analysis. The settings on record: pH 5, 1500 µM. It counts as physicochemical. In short, it runs like this:
as §1

Take `COc1cccc(/C=C/c2ccc(C(=O)Nc3cc(C(=O)NN(C)C)n(C)c3)cc2)c1`: the ΔTm (as a rule, the change in melting temperature against a reference sample) in [1] came out at 0 °C.
As to `COc1cccc(/C=C/c2ccc(C(=O)Nc3cc(C(=O)N4CCN(C)CC4)n(C)c3)cc2)c1`, the MIC80 in series [2] and in series [4] was > 50 µM in each case. The EC50 (as a rule, the concentration that produces a half-maximal response) in series [3] is > 50000 nM. Further, in series [1], the ΔTm came out at 0 °C.
Regarding `Cn1cc(NC(=O)c2cc(NC(=O)c3ccc(/C=C/c4cnc5ccccc5c4)cc3)cn2C)cc1C(=O)NCCN1CCOCC1` [MGB-BP-3], in series [5], the D is 1.07 10^-10 m²/s. Further, the MIC80 (as a rule, the lowest concentration that inhibits either 80% of growth or 80% of the strains tested, depending on the study) in series [2] amounted to 0.78 µM (≈ 0.493 µg/mL); in series [4] it was 0.2 µM (≈ 0.126 µg/mL). Also, the outcome in series [6], in [7] and in series [8] was Active. Further, the EC50 in series [3] is < 190 nM. In addition, the shift in melting temperature (ΔTm) in series [1] came out at 20 °C.
As to `COc1cccc(/C=C/c2ccc(C(=O)Nc3cc(C(=O)Nc4cc(C(=O)NCCN5CCOCC5)n(C)c4)n(C)c3)cc2)c1`, the values for the MIC80 in series [2] and in [4] were 25 µM (≈ 15.3 µg/mL) and 6.25 µM (≈ 3.82 µg/mL), respectively. Also, in series [3], the EC50 was 780 nM. For the same molecule, in series [1], the ΔTm was determined as 10 °C.
In the case of `N=C(N)c1ccc(/N=N/Nc2ccc(C(=N)N)cc2)cc1` [DIMINAZENE], the Ratio EC50 in [9] stood at 2.6; in series [12], 9.5; in series [17], 5.9; in series [19], 10.9. Besides, the half-maximal effective concentration (EC50) in series [10] was 80 nM; in [11], 2300 nM; in [13], 30 nM; in series [3], 500 nM; in series [14], 2100 nM; in series [15] it was 170 nM. In addition, the EC50 in series [16] is 180 nM; in [18], 130 nM; in series [20], 200 nM.
With `Cn1cc(NC(=O)c2ccc(/C=C/c3cnc4ccccc4c3)cc2)cc1C(=O)NCCN1CCOCC1`, the Ratio EC50 in series [9] came out at 0.5; in series [12], 0.9; in series [17], 0.5; in [19], 0.9. Further, the 50% effective concentration (EC50) in [10] was found to be 600 nM; in [11] it was 3200 nM; in [13], 1200 nM; in series [3], 3120 nM; in series [22] it was 1600 nM; in series [14] it was 3100 nM. Further, the EC50 amounted to 760 nM in series [15], 550 nM in series [16], 870 nM in series [18] and 3400 nM in [20]. Besides, the D in [5] is 1.75 10^-10 m²/s. Further, the MIC80 in series [2] and in series [4] was > 50 µM each time. Further, in series [21], the EC50 at 69 h worked out at 6700 nM. Besides, the outcome in [6], in [7], in series [8] and in series [23] was Active. The ΔTm in series [1] worked out at 10 °C.
`CN1CCN(C(=O)c2cc(NC(=O)c3ccc(/C=C/c4cnc5ccccc5c4)cc3)cn2C)CC1`: the shift in melting temperature (ΔTm) in series [1] was 2 °C.
With `COc1cccc(/C=C/c2ccc(C(=O)Nc3cc(C(=O)NCCN4CCOCC4)n(C)c3)cc2)c1`, the MIC80 in series [2] and in [4] was > 50 µM each time. For the same molecule, the 50% effective concentration (EC50) in [3] is > 50000 nM. Further, the ΔTm in series [1] was 0 °C.
Consider `COc1ccc(/C=C/c2ccc(C(=O)Nc3cc(C(=O)Nc4cc(C(=O)NCCN5CCOCC5)n(C)c4)n(C)c3)cn2)cc1`, for which the MIC80 in series [2] amounted to 3.12 µM (≈ 1.91 µg/mL); in [4] it was 1.56 µM (≈ 0.954 µg/mL). In series [3], this molecule showed an EC50 of 1560 nM. Moreover, in series [1], the shift in melting temperature (ΔTm) was 12 °C.
For `COc1ccc(/C=C/c2ccc(C(=O)Nc3cc(C(=O)NN(C)C)n(C)c3)cn2)cc1` the same measures were > 50 µM, > 50 µM, > 50000 nM and 0 °C.
Regarding `COc1ccc(/C=C/c2ccc(C(=O)Nc3cc(C(=O)N4CCN(C)CC4)n(C)c3)cn2)cc1`, the MIC80 in series [2] and in [4] was > 50 µM each time. Moreover, the concentration for a half-maximal effect (EC50) in series [3] is > 50000 nM. The ΔTm in series [1] came out at 0 °C.
For the molecule `CN[C@H](CC(C)C)C(=O)N[C@H]1C(=O)N[C@@H](CC(N)=O)C(=O)N[C@H]2C(=O)N[C@H]3C(=O)N[C@H](C(=O)N[C@H](C(=O)O)c4cc(O)cc(O)c4-c4cc3ccc4O)[C@H](O)c3ccc(c(Cl)c3)Oc3cc2cc(c3O[C@@H]2O[C@H](CO)[C@@H](O)[C@H](O)[C@H]2O[C@H]2C[C@](C)(N)[C@H](O)[C@H](C)O2)Oc2ccc(cc2Cl)[C@H]1O` [VANCOMYCIN], the MIC80 was 6.25 µM (≈ 9.06 µg/mL) in [2] and 0.39 µM (≈ 0.565 µg/mL) in [4].

The values are drawn from ChEMBL document CHEMBL5136964, “Truncated S-MGBs: towards a parasite-specific and low aggregation chemotype” (RSC Med Chem, 2021).
